Data: ChEMBL document CHEMBL5674882, “Benzolactam-related compounds promote apoptosis of HIV-infected human cells via protein kinase C-induced HIV latency reversal” (J Biol Chem, 2019)
Activity calls are given as the source filed them. The calls are words filed in the database; no cut-off is given here.

Experiments:
J-Lat 6.3 (Homo sapiens) = assay: Induction of apoptosis in human J-Lat 6.3 cells at 1 uM incubated for 48 hrs after pre-incubated for 2 hrs with 20 uM caspase inhibitor Q-VD-Oph by propidium iodide/annexin-V staining based flow cytometry
ACH-2 cell line [1] = assay: Induction of apoptosis in human ACH-2 cells assessed as cleaved-PARP level at 10 nM incubated for 24 hrs by flow cytometry (reference value: 1.64%); assay type: functional
In short: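 Cells fixed, permeabilized, stained on ice with anti-cleaved PARP (Asp-214) mAb; % cleaved-PARP cells by flow cytometry. Means ± S.D. of three independent experiments.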

Jurkat = assay: Induction of apoptosis in human Jurkat cells assessed as caspase-3 activation at 10 nM incubated for 24 hrs by flow cytometry; assay type: functional
In short: (§1)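 Cells fixed in 1% paraformaldehyde, permeabilized, stained 30 min on ice with anti-active caspase-3 mAb, and analysed by flow cytometry. Three independent experiments.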

U-937 = assay: Induction of apoptosis in human U-937 cells assessed as caspase-3 activation at 10 nM incubated for 24 hrs by flow cytometry; assay type: functional
In short: as §1

ACH-2 cell line [2] = assay: Induction of apoptosis in human ACH-2 cells at 1 uM incubated for 48 hrs after pre-incubated for 2 hrs with 20 uM caspase inhibitor Q-VD-Oph by propidium iodide/annexin-V staining based flow cytometry; assay type: functional, cell-based
In short: (§2)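 ACH-2 or U1 cells pretreated 2 h with 20 µM pan-caspase inhibitor Q-VD-Oph, then exposed to 1 µM compound for 48 h. Annexin-V/PI staining by flow cytometry; apoptotic proportions compared with and without Q-VD-Oph. Mean ± S.D.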

J-Lat 6.3 [3] = assay: Induction of apoptosis in human J-Lat 6.3 cells at 1 uM incubated for 48 hrs by propidium iodide/annexin-V staining based flow cytometry (reference value: 3.16%); assay type: functional
J-Lat 6.3 [4] = assay: Induction of apoptosis in human J-Lat 6.3 cells assessed as caspase-3 activation at 10 nM incubated for 24 hrs by flow cytometry (reference value: 2.43%); assay type: functional
In short: as §1

U1 [5] = assay: Induction of apoptosis in human U1 cells assessed as caspase-3 activation at 10 nM incubated for 24 hrs by flow cytometry; assay type: functional
In short: as §1

U1 [6] = assay: Induction of apoptosis in human U1 cells at 1 uM incubated for 48 hrs after pre-incubated for 2 hrs with 20 uM caspase inhibitor Q-VD-Oph by propidium iodide/annexin-V staining based flow cytometry; assay type: functional, cell-based
In short: as §2

U1 [7] = assay: Induction of apoptosis in human U1 cells at 1 uM incubated for 48 hrs by propidium iodide/annexin-V staining based flow cytometry (reference value: 3.16%); assay type: functional
[8] = Induction of apoptosis in human CEM A3.01 cells assessed as caspase-3 activation at 10 nM incubated for 24 hrs by flow cytometry; assay type: functional
In short: as §1

[9] = target: T1, Protein kinase C (PKC) (Homo sapiens) (UniProt O94806+P41743+P17252+P05129+Q05655+P05771+Q05513+Q02156+P24723+Q15139+Q04759); assay: Induction of apoptosis in CCL19-induced human CD4+ T-cells infected with latent HIV-1 assessed as caspase-3 activation at 100 nM incubated for 48 hrs in presence of 2 uM ionomycin by incubated for 48 hrs by FACS; assay type: cell-based; conditions: CD4+ T cell, filed as activator
In short: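 Latency model: healthy-donor CD4+ T-cells given 100 nM CCL19 for 2 days, infected with HIV-1 NL4-3, kept 5 days in IL-2. Stimulated 2 days with 1 µM drug or 100 nM PMA plus 2 µM ionomycin. Cells fixed and permeabilized, co-stained with anti-p24 and anti-active caspase-3 mAbs; active caspase-3 read by flow cytometry separately in p24+ and p24− cells. Two donors.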

ACH-2 cell line [10] = assay: Induction of apoptosis in human ACH-2 cells assessed as caspase-3 activation at 10 nM incubated for 24 hrs by flow cytometry; assay type: functional
In short: as §1

J-Lat 6.3 [11] = assay: Induction of apoptosis in human J-Lat 6.3 cells assessed as caspase-3 activation at 10 nM incubated for 24 hrs by flow cytometry; assay type: functional
In short: as §1

ACH-2 cell line [12] = assay: Induction of apoptosis in human ACH-2 cells at 1 uM incubated for 48 hrs by propidium iodide/annexin-V staining based flow cytometry (reference value: 3.16%); assay type: functional
U1 [13] = assay: Induction of apoptosis in human U1 cells assessed as caspase-3 activation at 10 nM incubated for 24 hrs by flow cytometry (reference value: 1.86%); assay type: functional
In short: as §1

[14] = target: T1, Protein kinase C (PKC) (Homo sapiens); assay: Activation of PKC in CCL19-induced human CD4+ T-cells infected with latent HIV-1 assessed as reversal of HIV-1 latency by measuring increase in p24 antigen level at 100 nM incubated for 48 hrs in presence of 2 uM ionomycin by chemiluminescent enzyme immunoassay; assay type: cell-based; conditions: CD4+ T cell, filed as activator

**Q.** Which Activity (J-Lat 6.3 (Homo sapiens)) does the source give for `CCCCCCCCCCCCCC(=O)O[C@@H]1[C@@H](C)[C@@]2(O)[C@@H](C=C(CO)C[C@]3(O)C(=O)C(C)=C[C@@H]23)[C@@H]2C(C)(C)[C@]12OC(C)=O` [PHORBOL MYRISTATE ACETATE] here?
**A.** inactive

**Q.** And the Activity (ACH-2 cell line [1])?
**A.** 21.7%

**Q.** And the Activity (Jurkat)?
**A.** 2.03%

**Q.** And the Activity (U-937)?
**A.** 1.02%

**Q.** And the Activity (ACH-2 cell line [2])?
**A.** inactive

**Q.** And the Activity (J-Lat 6.3 [3])?
**A.** 15.2%

**Q.** And the Activity (J-Lat 6.3 [4])?
**A.** 19.9%

**Q.** And the Activity (U1 [5])?
**A.** 33.6%

**Q.** What about the Activity (U1 [6]) of the same molecule?
**A.** inactive

**Q.** And the Activity (U1 [7])?
**A.** 28.7%

**Q.** And the Activity [8]?
**A.** 2.39%

**Q.** What about the Activity [9] of the same molecule?
**A.** Active

**Q.** What about the Activity (ACH-2 cell line [10]) of the same molecule?
**A.** 27%

**Q.** And the Activity (J-Lat 6.3 [11])?
**A.** 12.9%

**Q.** And the Activity (ACH-2 cell line [12])?
**A.** 40.3%

**Q.** And the Activity (U1 [13])?
**A.** 8.06%

**Q.** What about the Activity [14] of the same molecule?
**A.** Active
